How the values were obtained:
[1] = target: T1, Adenosine receptor A1 (Rattus norvegicus) (UniProt P25099); assay: Displacement of specific [3H]DPCPX binding at rat cortical membrane (Adenosine A1 receptor) at concentration of […].
T1 sequence (whole entry): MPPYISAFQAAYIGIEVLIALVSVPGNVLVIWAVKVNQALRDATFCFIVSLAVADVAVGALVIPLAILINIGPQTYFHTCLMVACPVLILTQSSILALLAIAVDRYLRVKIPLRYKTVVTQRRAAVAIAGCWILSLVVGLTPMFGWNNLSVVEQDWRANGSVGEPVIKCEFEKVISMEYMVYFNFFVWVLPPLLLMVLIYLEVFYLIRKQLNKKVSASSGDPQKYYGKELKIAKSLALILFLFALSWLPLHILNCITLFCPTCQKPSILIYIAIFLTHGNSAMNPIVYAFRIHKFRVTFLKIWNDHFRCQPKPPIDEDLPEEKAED
Procedure, shortened: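 A1 binding used rat cortical membranes and [3H]DPCPX. Percentage displacement of specific binding was measured at one fixed test-compound concentration (n = 2-3).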

[2] = target: Adenosine receptor A2a (Rattus norvegicus) (UniProt P30543); assay: Displacement of specific [3H]CGS-21680 binding in rat striatal membrane (Adenosine A2A receptor) at concentration of […].; format: cell membranes; conditions: Striatum
Sequence of Adenosine receptor A2a (Rattus norvegicus) (P30543 whole entry): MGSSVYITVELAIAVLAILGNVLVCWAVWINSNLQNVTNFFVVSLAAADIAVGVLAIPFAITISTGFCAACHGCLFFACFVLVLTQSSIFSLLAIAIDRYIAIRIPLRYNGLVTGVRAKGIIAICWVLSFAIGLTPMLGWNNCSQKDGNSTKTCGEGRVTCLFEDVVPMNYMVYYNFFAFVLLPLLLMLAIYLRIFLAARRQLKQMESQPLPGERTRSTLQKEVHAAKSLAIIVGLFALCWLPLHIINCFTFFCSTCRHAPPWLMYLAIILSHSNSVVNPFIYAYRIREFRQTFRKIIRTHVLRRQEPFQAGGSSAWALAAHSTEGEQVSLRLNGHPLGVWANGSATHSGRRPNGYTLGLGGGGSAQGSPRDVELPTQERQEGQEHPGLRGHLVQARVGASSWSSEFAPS
Procedure, shortened: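 A2A binding used rat striatal membranes and [3H]CGS 21680. Percentage displacement of specific binding was measured at one fixed test-compound concentration (n = 2-3).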

Adenosine receptor A3 [3] = target: T2, Adenosine receptor A3 (Homo sapiens, UniProt P0DMS8); assay: Displacement of specific [125I]AB-MECA binding at human adenosine A3 receptor expressed in HEK 293 cells.; format: cell-based, HEK293
T2 sequence (P0DMS8 whole entry): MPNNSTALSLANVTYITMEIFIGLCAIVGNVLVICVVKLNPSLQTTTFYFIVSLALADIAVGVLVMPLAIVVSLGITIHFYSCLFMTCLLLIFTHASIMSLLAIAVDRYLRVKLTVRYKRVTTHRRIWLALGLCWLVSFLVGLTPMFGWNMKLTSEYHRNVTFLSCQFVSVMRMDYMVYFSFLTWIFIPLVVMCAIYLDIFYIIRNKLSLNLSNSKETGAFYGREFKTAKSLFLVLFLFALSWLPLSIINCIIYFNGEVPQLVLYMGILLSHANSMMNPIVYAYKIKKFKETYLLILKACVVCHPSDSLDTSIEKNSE

Adenosine receptor A3 [4] = target: T2, Adenosine receptor A3; assay: biochemical
[5] = target: T3, Adenosine receptor A3 (Homo sapiens) (UniProt P0DMS8); assay: Displacement of [125I]AB-MECA from human adenosine A3 receptor expressed in HEK 293 cells at […]; format: cell-based; conditions: HEK293
T3 sequence (whole entry): T2 sequence (P0DMS8 whole entry)
Procedure, shortened: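 Membranes from HEK 293 cells stably expressing the human A3 receptor were incubated with [125I]AB-MECA. Percentage displacement of specific binding was measured at a single test-compound concentration (n = 2-3).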

Row | SMILES | Displacement [1] [%] | Displacement [2] [%] | further results
1 | Cc1ccc(C(=N)Nc2nc(-c3ccccn3)cc3ccccc23)cc1 | 12 | 34 | –
2 | N=C(Nc1nc(-c2ccccn2)cc2ccccc12)c1ccc(Cl)cc1 | 20 | 7 | –
3 | CC(C(=O)c1ccccc1)c1nc(-c2ccccn2)cc2ccccc12 (stereo unspecified) | – | 5 | –
4 | Cc1cccc(C(=N)Nc2nc(-c3ccccn3)cc3ccccc23)c1 | 43 | 0 | –
5 | N=C(Nc1nc(-c2ccccn2)cc2ccccc12)c1cccc(Cl)c1 | 49 | 14 | –
6 | COc1cccc(C(=N)Nc2nc(-c3ccccn3)cc3ccccc23)c1 | 43 | 0 | –
7 | Cc1cccc(C)c1C(=O)N(C(=O)c1c(C)cccc1C)c1nc(-c2ccccn2)cc2ccccc12 | 0 | 0 | –
8 | Nc1nc2ccc(Cl)cc2c2nc(-c3ccco3)nn12 [CGS-15943] | – | – | Ki (Adenosine receptor A3 [3]): 143 nM; Ki (Adenosine receptor A3 [4]): 7.9 nM
9 | COc1ccc(C(=N)Nc2nc(-c3ccccn3)cc3ccccc23)cc1 | 18 | 5 | –
10 | N=C(Nc1nc(-c2ccccn2)cc2ccccc12)c1ccccc1 | 34 | – | –
11 | N=C(Nc1nc(-c2ccccn2)cc2ccccc12)c1ccc(Cl)c(Cl)c1 | 21 | 2 | –
12 | COC(=O)C1=C2C=CN(C)C=C2c2nc(-c3ccccc3)nn2C1 | – | – | Ki (Adenosine receptor A3 [3]): 172 nM

Second part, led by results:

Row | Displacement [1] [%] | Displacement [2] [%] | SMILES | further results
13 | 34 | 18 | CC(=O)N(C(C)=O)c1nc(-c2ccccn2)cc2ccccc12 | –
14 | 30 | 25 | CCc1nc(-c2ccccn2)cc2ccccc12 | –
15 | 47 | – | N=CNc1nc(-c2ccccn2)cc2ccccc12 | –
16 | – | 31 | c1ccc(-c2nc(-c3ccccn3)cc3ccccc23)cc1 | –
17 | 19 | 28 | Nc1nc(-c2ccccn2)cc2ccccc12 | Displacement [5]: 17%
18 | – | 7 | CSc1nc(-c2ccccn2)cc2ccccc12 | –
19 | – | 54 | CS(=O)(=O)c1nc(-c2ccccn2)cc2ccccc12 | –
20 | – | 19 | COc1nc(-c2ccccn2)cc2ccccc12 | –
21 | 43 | 29 | Clc1nc(-c2ccccn2)cc2ccccc12 | –
22 | – | 35 | Oc1nc(-c2ccccn2)cc2ccccc12 | –
